Measurements from ChEMBL document CHEMBL4808197, “Synthesis, docking, machine learning and antiproliferative activity of the 6-ferrocene/heterocycle-2-aminopyrimidine and 5-ferrocene-1H-Pyrazole derivatives obtained by microwave-assisted Atwal reaction as potential anticancer agents” (Bioorg Med Chem Lett, 2021).

Legend:
Format in all cases: functional, cell-based
HCT-116 = assay: Antiproliferative activity against human HCT-116 cells assessed as inhibition of cell proliferation measured by MTT assay
Outline: (§1)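 Tumour cell panel: HCT116 (colorectal carcinoma), PC3 (prostate adenocarcinoma), HL60 (acute promyelocytic leukaemia), SNB19 (astrocytoma). Antiproliferative effect reported as half-maximal inhibitory concentration (IC50, µM) for each line.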

PC-3 = assay: Antiproliferative activity against human PC-3 cells assessed as inhibition of cell proliferation measured by MTT assay; outline: as §1
HL-60 = assay: Antiproliferative activity against human HL-60 cells assessed as inhibition of cell proliferation measured by MTT assay; outline: as §1
SNB-19 = assay: Antiproliferative activity against human SNB-19 cells assessed as inhibition of cell proliferation measured by MTT assay; outline: as §1
HeLa = assay: Cytotoxicity against human HeLa cells assessed as inhibition of cell viability
B16-F10 = assay: Antiproliferative activity against mouse B16-F10 cells assessed as inhibition of cell proliferation
A549 = assay: Antiproliferative activity against human A549 cells assessed as inhibition of cell proliferation

| IC50 (HCT-116) [µM] | IC50 (PC-3) [µM] | IC50 (HL-60) [µM] | IC50 (B16-F10) [µM] | IC50 (A549) [µM] | SMILES | IC50 (SNB-19) [µM] | IC50 (HeLa) [µM] |
| --- | --- | --- | --- | --- | --- | --- | --- |
| 120 | 142 | 66.5 |  |  | Nc1nc(-c2ccccc2)cc(-c2cnn(-c3ccccc3)n2)n1 | > 200 |  |
| 95.3 | 58.2 | 68.2 |  |  | Nc1ccc(-c2cc(-c3cnn(-c4ccccc4)n3)nc(N)n2)cc1 | 106 |  |
| 133 | > 200 | > 200 |  |  | Nc1nc(-c2ccc([N+](=O)[O-])cc2)cc(-c2cnn(-c3ccccc3)n2)n1 | 132 |  |

The next lines start with the compound.

| SMILES | IC50 (HCT-116) [µM] | IC50 (PC-3) [µM] | IC50 (HL-60) [µM] | IC50 (B16-F10) [µM] | IC50 (A549) [µM] | IC50 (SNB-19) [µM] | IC50 (HeLa) [µM] |
| --- | --- | --- | --- | --- | --- | --- | --- |
| Nc1nc(-c2ccccc2)cc(-c2cccs2)n1 | 57 | 33.6 | 70.3 |  |  | 85.1 |  |
| Nc1nc(-c2ccccc2)cc(-c2ccc[nH]2)n1 | 55.5 | 81.5 | 29.3 |  |  | 174 |  |
| Nc1nc(-c2ccccc2)cc(-c2cn(-c3ccccc3)nc2-c2ccc([N+](=O)[O-])cc2)n1 |  |  |  |  |  |  | 5.47 |
| Cc1ccc(-c2cc(C(F)(F)F)nn2-c2ccc(S(N)(=O)=O)cc2)cc1 [CELECOXIB] |  |  |  | 16.2 | 16.3 |  |  |
